# PubChem BioAssay
# Active and inactive are the calls of the source.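 How the source made its calls, unless noted: active means inhibition at or above 50% at 10 µM; inactive means inhibition below 50%.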
# Legend:
# [1] = inhibitors of TNFa-induced NFkB p65 translocation, primary screen, imaging, HUVEC, MLSMR starter and 10KST1 sets (AID 438;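 active means inhibition above 20% together with a positive visual image hit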;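 further: compound added about 3h40 before a 20 min TNFalpha stimulation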;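 on inhibition: signal is the nuclear over cytoplasmic p65 intensity ratio per well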); settings: HUVEC TNFa-induced p65 nuclear translocation; cell count: measured here: nuclei count (cytotoxicity indicator), at 2.08 µM; inhibition: at 2 µM, stronger effect = higher value, 0% TNFa-plus-vehicle, 100% no-TNFa wells
# [2] = reduction of polyQ htt aggregates in cells – imaging, exon1htt(103Q)mCFP cells, high-content imaging, primary screen (AID 483;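 active means visual image review flags a hit and inhibition of aggregation exceeds 20%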;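 further: compound exposure lasted 3 days before fixation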;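 on nuclei count: percent of the per-plate median nuclei count of sample wells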); settings: exon1htt(103Q)mCFP cell line, aggregate imaging, at 2 µM; inhibition of aggregation: stronger effect = higher value; nuclei count: measured here: cell count, toxicity
# [3] = endothelial E-selectin expression blockers – imaging, HUVEC, immunofluorescence, MLSMR starter and 10KST1 sets, primary screen (AID 487;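 active means visually confirmed hit in the image check and inhibition above 20%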;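 on inhibition: signal is fraction of cell area covered by stained E-selectin grains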;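 on nuclei count: 100% = median nuclei count of all wells on the same plate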); settings: HUVEC TNFalpha-induced E-selectin immunofluorescence imaging, at 2 µM; inhibition: stronger effect = higher value; nuclei count: measured here: cell number, toxicity
# [4] = target: Voltage-gated potassium channel subunit beta-2 (Rattus norvegicus) (UniProt P62483); assay: inhibitors of rat Kvbeta2 reductase activity – biochemical, NADPH fluorescence, primary screen (AID 622;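 active means fluorescence slope higher than the sample average by over 3 SD, cut at about -0.22 in these data, passing the limit was not always enough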;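 further: slope of raw intensity against log time taken from 70 to 1610 s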); settings: recombinant KvBeta, 4-cyanobenzaldehyde reduction, at 10 µM, stronger effect = higher value
# [5] = target: Voltage-gated potassium channel subunit beta-2 (Rattus norvegicus) (UniProt P62483); assay: enhancers of rat Kvbeta2 NADPH turnover – biochemical, NADPH fluorescence, primary screen (AID 623;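 active means NADPH fluorescence slope more negative than the mean of all samples by about 3 SD, 99.7% confidence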;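 further: fluorescence intensity change per second fitted from 20 to 320 s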); settings: Recombinant KvBeta, NADPH fluorescence decrease slope, 10 min; at 10 µM; stronger effect = lower value
# [6] = target: Alpha-2C adrenergic receptor (Homo sapiens) (UniProt P18825); assay: compounds altering alpha2C-coupled GIRK flux – cell-based, HEK293 alpha2C/GIRK1/2, thallium flux, primary screen (AID 624;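 active means fluorescence slope after compound addition differing from the mean of all screened samples at 99.7% confidence, in either direction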;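 further: slope of fluorescence ratio to pre-addition baseline per second over 15 to 24 s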); settings: thallium flux BTC fluorescence, at 10 µM, actives lie on both sides
# [7] = inhibitors of larval lipid processing in zebrafish, primary screen, whole organism, PED6 fluorescence, gall bladder and intestine (AID 686;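 active means a full or partial loss of lipid-probe fluorescence in the fish gall bladder, intestine or both, judged by eye; inactive means no fluorescence loss, or compound toxic to the fish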;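 further: larvae 5 to 7 days old with five fish per well; signal comes from phospholipase A2 cleavage of quenched PED6 carried via bile; overnight exposure to compound and PED6 before scoring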); settings: Zebrafish larvae PED6 lipid processing, fluorescence scoring; screened at 20 µM (by protocol)
# Outline: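 Test system – live zebrafish larvae aged 5-7 days, whole organism · Buffer or medium – E3 fish medium · Reagent – quenched phospholipase substrate PED6, 100 nM final, ingested by larvae · Doses – 20 µM single dose · Incubation – overnight compound and PED6 incubation · Technique – visual fluorescence microscopy scoring of gall bladder, gut · Read-out basis – visual per-well fluorescence inhibition score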
# [8] = blockers of RIG-like receptor reporter activation – cell-based, Sendai virus stimulus, luciferase, 10K MLSCN set, TLR/RLR signaling modifier project, primary screen (AID 602276); settings: HEK293 RL24 IRF3 luciferase reporter, at 10 µM, stronger effect = higher value;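 further: firefly luciferase from ISG56 promoter only with Renilla not read in this screen; 0% = Sendai virus plus DMSO and 100% = medium plus DMSO without virus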
# [9] = TLR3 IRF3 reporter activation blockers – cell-based, poly I:C stimulus, luciferase, 10K MLSCN set, primary screen (AID 602277;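 active means inhibition of the reporter signal at or above 50%; inactive means inhibition below 50%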); settings: HEK293-TLR3 RL24 IRF3 luciferase reporter, at 10 µM, stronger effect = higher value
# Chain of Voltage-gated potassium channel subunit beta-2 (Rattus norvegicus) (P62483 whole entry, looked up): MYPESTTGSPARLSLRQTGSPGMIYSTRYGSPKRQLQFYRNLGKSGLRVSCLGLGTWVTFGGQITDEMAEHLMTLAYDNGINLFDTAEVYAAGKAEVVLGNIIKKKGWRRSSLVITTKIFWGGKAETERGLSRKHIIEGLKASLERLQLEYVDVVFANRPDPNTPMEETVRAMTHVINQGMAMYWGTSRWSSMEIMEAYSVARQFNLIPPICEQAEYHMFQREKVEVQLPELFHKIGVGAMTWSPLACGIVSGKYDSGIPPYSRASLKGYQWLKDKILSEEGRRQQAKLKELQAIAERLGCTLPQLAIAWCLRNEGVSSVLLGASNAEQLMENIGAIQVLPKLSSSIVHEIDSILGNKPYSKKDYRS
# Chain of Alpha-2C adrenergic receptor (Homo sapiens) (P18825 whole entry, looked up): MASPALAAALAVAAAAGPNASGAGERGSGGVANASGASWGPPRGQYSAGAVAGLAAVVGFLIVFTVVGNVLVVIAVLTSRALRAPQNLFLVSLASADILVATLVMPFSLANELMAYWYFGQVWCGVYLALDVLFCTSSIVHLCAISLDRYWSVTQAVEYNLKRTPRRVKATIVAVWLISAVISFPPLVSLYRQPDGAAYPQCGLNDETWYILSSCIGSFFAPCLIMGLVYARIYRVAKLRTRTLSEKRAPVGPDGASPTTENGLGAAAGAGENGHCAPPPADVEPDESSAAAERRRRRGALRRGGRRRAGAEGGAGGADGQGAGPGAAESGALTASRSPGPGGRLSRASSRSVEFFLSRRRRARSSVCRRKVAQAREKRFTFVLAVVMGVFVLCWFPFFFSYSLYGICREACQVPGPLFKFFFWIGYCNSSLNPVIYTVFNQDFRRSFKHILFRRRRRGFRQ
SMILES,cell count [1],inhibition [1],inhibition of aggregation [2],nuclei count [2] [%],inhibition [3],nuclei count [3] [%],fluorescence slope [4],NADPH fluorescence slope [5],slope [6],outcome [7],inhibition [8],inhibition [9]
CC(C)OC(=O)c1cc(NC(=O)C2C3CCC(O3)C2C(=O)O)cc(C(=O)OC(C)C)c1 (stereo not given),418,4.2% (inactive),7.3% (inactive),108,-49.1% (inactive),113,-0.454 (inactive),-5.2e-05 (inactive),0.00511 (inactive),inactive,20.3% (inactive),13.2% (inactive)
O=C(/C=C/N1CCOCC1)c1ccc(-c2ccccc2)cc1,617,-4.7% (inactive),8.3% (inactive),112,33.9% (inactive),101,-0.398 (inactive),-4.3e-05 (inactive),0.00595 (inactive),inactive,-22.9% (inactive),-53.1% (inactive)
C=CCOC(=O)CC(NC(=O)c1ccccc1)c1ccccc1 (stereo not given),510,9.6% (inactive),-15.9% (inactive),98.4,-231% (inactive),133,-0.382 (inactive),-6.2e-05 (inactive),0.00447 (inactive),inactive,13.9% (inactive),99% (active)
COc1ccc(C(NC(C)=O)c2ccc3cccnc3c2O)c(OC)c1 (stereo not given),444,2.1% (inactive),-3% (inactive),90.6,23.6% (inactive),111,-0.37 (inactive),-5.8e-05 (inactive),0.00602 (inactive),inactive,-12.8% (inactive),61.9% (active)
O=C(CCCSc1nc2ccccc2s1)NC1=NCCS1,333,-7.4% (inactive),10.8% (inactive),102,-3.2% (inactive),102,-0.409 (inactive),-1.5e-05 (inactive),0.00541 (inactive),inactive,36% (inactive),60.9% (active)
O=C(CSc1nc2ccccc2[nH]1)N1CCCCC1,433,0.5% (inactive),16% (inactive),102,13.2% (inactive),99.3,-0.435 (inactive),-3.6e-05 (inactive),0.00459 (inactive),inactive,-14.8% (inactive),-73.7% (inactive)
Cn1c(=O)[nH]c(=O)c2c1nc(N1CCOCC1)n2CC(O)COc1ccc2ccccc2c1 (stereo not given),438,-4.5% (inactive),10.8% (inactive),107,-54.4% (inactive),120,-0.44 (inactive),-3.2e-05 (inactive),0.00556 (inactive),inactive,15.8% (inactive),19.3% (inactive)
Cc1cc(NC(=O)CSc2nc3c(c(-c4cccnc4)c2C#N)CCC3)no1,595,-2.9% (inactive),0.1% (inactive),96.3,15.2% (inactive),88.6,-0.337 (inactive),-6.5e-05 (inactive),0.00719 (inactive),inactive,0.978% (inactive),-3.11% (inactive)
COc1ccc(OC)c(Nc2nc(-c3cccs3)cs2)c1,333,1.5% (inactive),-9.1% (inactive),104,-35.5% (inactive),110,-0.444 (inactive),-6e-05 (inactive),0.00343 (inactive),active; weak signal in gallbladder and intestine,7.1% (inactive),-5.46% (inactive)
CCn1c(SCC(=O)Nc2ccccc2N2CCCCC2)nc2c1c(=O)n(C)c(=O)n2C,490,-5.6% (inactive),19.9% (inactive),93.1,-15.6% (inactive),89.4,-0.338 (inactive),-6.7e-05 (inactive),0.00404 (inactive),inactive,16.1% (inactive),18.7% (inactive)
O=c1c2[nH]c3ccc(Cl)cc3c2ncn1Cc1ccccn1,302,-3.6% (inactive),-30.4% (inactive),83.4,-31.6% (inactive),107,-0.392 (inactive),-4.3e-05 (inactive),0.00522 (inactive),inactive,-2.53% (inactive),5.03% (inactive)
COc1cccc2c(=O)cc(C)n(CC(=O)Nc3ccc(C)c(C)c3)c12,456,9.4% (inactive),-8.4% (inactive),50.1,46.9% (inactive),85.2,-0.364 (inactive),-4.9e-05 (inactive),0.00483 (inactive),inactive,0.857% (inactive),-0.697% (inactive)
CCN(CC)S(=O)(=O)c1ccc(NC(=O)c2cccc3c2C(=O)N(CCOC)C3)cc1,778,-3.6% (inactive),5.3% (inactive),93.3,-84.2% (inactive),129,-0.244 (inactive),-2.6e-05 (inactive),0.00636 (inactive),inactive,10.3% (inactive),26.3% (inactive)
CCc1n[nH]c2c1C(=O)CC(C)(C)C2,438,-5.8% (inactive),4.8% (inactive),97.7,19.5% (inactive),110,-0.382 (inactive),-5e-05 (inactive),0.00556 (inactive),inactive,-8.61% (inactive),-7.25% (inactive)
Brc1ccc2ncnc(Nc3ccc(N4CCOCC4)cc3)c2c1,534,-13.2% (inactive),8.9% (inactive),106,29.5% (inactive),84.4,-0.375 (inactive),-5.5e-05 (inactive),0.00328 (inactive),inactive,16.4% (inactive),1.52% (inactive)
COCCNC(=O)NC(=O)COC(=O)Cc1ccc2c(c1)OCCO2,376,5.1% (inactive),-11.9% (inactive),109,-127% (inactive),110,-0.418 (inactive),-6.4e-05 (inactive),0.00538 (inactive),inactive,17% (inactive),16.3% (inactive)
CCOC(=O)CSc1nc2sc(C)c(C)c2c(=O)[nH]1,419,1.6% (inactive),-20% (inactive),104,-75.6% (inactive),102,-0.38 (inactive),-5e-06 (inactive),0.00685 (inactive),inactive,8.58% (inactive),9.53% (inactive)
CCCNC(=O)c1cc(S(=O)(=O)N2CCc3ccccc32)ccc1F,503,-17.2% (inactive),14.3% (inactive),74.6,-32.7% (inactive),104,-0.412 (inactive),-7.4e-05 (inactive),0.00573 (inactive),inactive,8.07% (inactive),0.176% (inactive)
O=C(c1ccc2snnc2c1)N1CCOCC1,370,6.3% (inactive),-11.2% (inactive),107,-50.1% (inactive),117,-0.371 (inactive),-4.9e-05 (inactive),0.00486 (inactive),inactive,10.1% (inactive),13.9% (inactive)
CC(OC(=O)c1ccco1)C(=O)NCc1cccs1 (stereo not given),609,-4.4% (inactive),7.4% (inactive),83,-95.9% (inactive),113,-0.444 (inactive),-6e-05 (inactive),0.00449 (inactive),inactive,17.9% (inactive),25.3% (inactive)
CCOc1ccc(CCNc2nc3c(c(=O)n(C)c(=O)n3C)n2CC)cc1OCC,602,6.3% (inactive),-0.6% (inactive),89.6,-23.5% (inactive),119,-0.305 (inactive),3.7e-06 (inactive),0.00587 (inactive),inactive,18.8% (inactive),9% (inactive)
CCC(=O)Nc1cc(Cl)ccc1N1CCN(C(=O)CC)CC1,376,2.1% (inactive),16.1% (inactive),102,-17.9% (inactive),90.8,-0.465 (inactive),-1.2e-05 (inactive),0.00532 (inactive),inactive,18.6% (inactive),16.6% (inactive)
C=C(C)Cn1c(CCCNC(=O)C(C)(C)C)nc2ccccc21,770,-19.6% (inactive),-0.5% (inactive),106,14% (inactive),110,-0.397 (inactive),-3.4e-05 (inactive),0.00533 (inactive),inactive,6.04% (inactive),98.2% (active)
COc1ccc(C(=O)NCCC(C)C)cc1S(=O)(=O)N1CCOCC1,229,-32.8% (inactive),0.6% (inactive),66.7,25.8% (inactive),109,-0.355 (inactive),6.5e-06 (inactive),0.00454 (inactive),inactive,17.2% (inactive),19.8% (inactive)
COc1ccccc1C(=O)NCC(c1cccnc1)N(C)C (stereo not given),776,-2.2% (inactive),-39.1% (inactive),112,1.4% (inactive),122,-0.422 (inactive),-5.3e-05 (inactive),0.00557 (inactive),inactive,10.3% (inactive),4.98% (inactive)
